Common to all, as to type: in vivo
In one series the test system is Swiss albino mice. The experiment in a line: Acute toxicity. As to conditions: i.p., observed 24 h. The method, boiled down:
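Albino mice, five per cage, on a 12 h light/dark cycle, fasted overnight. Acute toxic-class testing followed OECD 423. Deaths and signs of toxicity were recorded after dosing to estimate the median lethal dose.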

Series [1] deals with scPTZ-induced seizure in albino mice. In words: Subcutaneous pentylenetetrazole. To be noted: Mus musculus, ip, 4 h, read-out: scPTZ minimum dose for antiepileptic potential. The method, boiled down:
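Overnight-fasted albino mice were dosed i.p. with test compound in PEG-200 at 30, 100 and 300 mg/kg and observed at 0.5 and 4 h. Pentylenetetrazole was injected subcutaneously in the posterior midline. Protection meant no clonic spasm episode lasting 5 s, n = 5 per group. The minimum protective dose was reported.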

The next series deals with albino mice. In words: Rotarod neurotoxicity test. As to conditions: i.p. in mice, doses 30, 100, 300 mg/kg. In a few lines: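 Albino mice of either sex, housed five per cage on a 12 h light/dark cycle and fasted overnight, were first trained to balance on a 3.2 cm diameter rod turning at 6 rpm. Trained mice then received test compound i.p. in PEG-200 at 30, 100 or 300 mg/kg. Neurotoxicity was scored as failure to stay on the rod for at least 1 min in each of three successive trials.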
On the technique in general: In the rotarod test animals must keep their balance on a rotating rod.

SMILES strings stand for the structures.

`CCC1(c2ccccc2)C(=O)NC(=O)NC1=O` [phenobarbital, reference compound]: the “number of animals dead/tot number of animals tested” value in the series with Swiss albino mice (dosage 5 mg/kg), in the series on Swiss albino mice (dosage 30 mg/kg), in the series with Swiss albino mice (dosage 100 mg/kg) and in the series with Swiss albino mice (dosage 300 mg/kg) was 0/3 in each case. Further, the minimal effective dose in series [1] worked out at 100 mg/kg. Besides, the neurotoxicity minimum dose in the series on albino mice (0.5 h) stood at 100 mg/kg; in the series with albino mice (4.0 h), 300 mg/kg.
